Experimental data gathered from unrelated publications.
Each line is one published result; the experiments were not run side by side.
Cell line: MDA-MB-231
Read-out: cell growth or viability

SMILES	assay	setting	measurement	result
O=C(NN=Cc1ccc(Cl)cc1)C1CC(=O)N(c2ccc(F)cc2F)C1 (centres unmarked)	MTT	72 h	EC50	29.9 µM
COc1cccc(NC(=O)Nc2ccc(Oc3nc4ccccc4n4cnnc34)cc2)c1	MTT	3.125 µM, 24 h	viability	91.5%
CCN(CC)CCNC(=O)c1c(C)[nH]c(/C=C2\C(=O)Nc3ccc(F)cc32)c1C	MTT	72 h	EC50	3.4 µM
O=C(Nc1ccccc1)Nc1ccc(Oc2nc3ccccc3n3cnnc23)cc1	MTT	3.125 µM, 24 h	viability	100%
CCNc1nc2ccc(-c3c/c(=N\c4ccccc4NC(=O)CCN)c4ccccc4o3)cc2o1	CCK-8	1 µM	inhibition	54.2%
CCN(N=Cc1ccc(Br)cc1)C(=O)C1CC(=O)N(c2ccc(F)cc2F)C1 (centres unmarked)	MTT	72 h	EC50	32.9 µM
Cc1ccc(-c2nn(-c3ccccc3)cc2C=Nc2c(N)nc(S)nc2O)cc1	–	48 h	CC50	14.3 µM
COc1ccc2/c(=N/c3ccccc3NC(=O)[C@@H](N)C(C)(C)C)cc(-c3ccc4c(c3)OCO4)oc2c1	CCK-8	1 µM	inhibition	7.49%
COc1ccc(-c2nn(-c3ccccc3)cc2C=Nc2c(N)nc(S)nc2O)cc1	–	48 h	CC50	> 20 µM
O=C(Nc1ccc(Cl)cc1)Nc1ccc(Oc2nc3ccccc3n3cnnc23)cc1	MTT	100 µM, 24 h	viability	46.6%
COc1ccc2/c(=N/c3ccccc3NC(=O)[C@H](C)N)cc(-c3ccc4c(c3)OCCO4)oc2c1	CCK-8	1 µM	inhibition	13.8%
